In ChEMBL document CHEMBL1156453, “Cellular characterization of a novel focal adhesion kinase inhibitor” (J Biol Chem, 2007):
The source made the active and inactive calls. The rule behind the calls is not given here.

How the values were obtained:
[1] = molecular target: Protein kinase C theta type (Homo sapiens) (UniProt Q04759); assay: Inhibition of PKCtheta at 1 uM
[2] = test system: NIH3T3; assay: Inhibition of focal adhesion turnover in wounded mouse NIH3T3 cells expressing GFP-paxillin assessed as average adhesion life-time at 10 uM by TIRF microscopy; format: functional
[3] = test system: MDCK; assay: Induction of apoptosis in attached dog MDCK cells assessed as histone accumulation after 16 hrs by ELISA; format: functional, cell-based; settings: Canis lupus familiaris
Procedure, shortened: (§1)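 Attached cells in serum-containing medium treated with inhibitor at the indicated concentrations, 24 h for REF52 and PC3, 16 h for MDCK, then lysed. Free histones in lysates measured by cell death detection ELISA, in duplicate. Untreated adherent cells were the negative control. Cells suspended 16–24 h in serum-free medium were the positive control. One of three experiments shown.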

[4] = Cell number in rat REF52 cells at 10 uM after 3 days as % of control; settings: REF52, 72 h
[5] = test system: PC-3; assay: Induction of apoptosis in attached human PC3 cells assessed as histone accumulation after 24 hrs by ELISA; format: functional, cell-based; procedure, shortened: as §1
[6] = organism: Homo sapiens; assay: Inhibition of human CDK5/p35 at 1 uM
Procedure, shortened: (§2)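 Recombinant kinases were screened in a commercial profiling panel with the compound at a single concentration of 1 μM. The read-out is percent inhibition of each enzyme's kinase activity.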

[7] = test system: REF52; assay: Induction of apoptosis in attached rat REF52 cells assessed as histone accumulation after 24 hrs by ELISA; format: functional, cell-based; procedure, shortened: as §1
[8] = molecular target: CDK6/cyclin D3 (Homo sapiens) (UniProt P30281+Q00534); assay: Inhibition of human CDK6/cyclinD3 at 1 uM; format: protein-complex assay
[9] = molecular target: Mast/stem cell growth factor receptor Kit (Homo sapiens) (UniProt P10721); assay: Inhibition of c-kit at 1 uM
[10] = Inhibition of 10% serum-stimulated cell migration of rat REF52 cells at 1.0 uM pretreated for 30 mins measured after 6 hrs by transwell assay relative to control; format: functional
Procedure, shortened: (§3)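 Modified Boyden transwell, 8-μm pores. REF52 cells (1 × 10⁵) pretreated 30 min with inhibitor, which stayed in both chambers. Attractant was 10% FBS in the lower chamber, or membrane underside coated with 1.5 μg/ml fibronectin overnight at 4 °C under serum-free DMEM. Migration 6 h at 37 °C. Underside cells fixed, crystal-violet stained and counted in four fields. Triplicates normalized to untreated control; ANOVA then t-tests.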

[11] = organism: Homo sapiens; assay: Inhibition of human PKBalpha at 1 uM; procedure, shortened: as §2
[12] = molecular target: Ephrin type-A receptor 2 (Homo sapiens) (UniProt P29317); assay: Inhibition of EphA2 at 1 uM
[13] = molecular target: Tyrosine-protein kinase ABL1 (Homo sapiens) (UniProt P00519); assay: Inhibition of human Abl at 1 uM
[14] = molecular target: Cyclin-dependent kinase 7 (Homo sapiens, UniProt P50613); assay: Inhibition of human CDK7/cyclinH/MAT1 at 1 uM; procedure, shortened: as §2
[15] = test system: NIH3T3; assay: Inhibition of focal adhesion turnover in wounded mouse NIH3T3 cells expressing GFP-paxillin assessed as average adhesion life-time at 1 uM by TIRF microscopy; format: functional
[16] = Inhibition of 10% serum-stimulated cell migration of rat REF52 cells at 10 uM pretreated for 30 mins measured after 6 hrs by transwell assay relative to control; format: functional; procedure, shortened: as §3
[17] = molecular target: Dual specificity mitogen-activated protein kinase kinase 6 (Homo sapiens) (UniProt P52564); assay: Inhibition of MKK6 at 1 uM
[18] = molecular target: Mitogen-activated protein kinase 8 (Homo sapiens) (UniProt P45983); assay: Inhibition of human JNK1alpha1 at 1 uM
[19] = Inhibition of ACK at 1 uM; procedure, shortened: as §2
[20] = molecular target: Calcium/calmodulin-dependent protein kinase type IV (Homo sapiens) (UniProt Q16566); assay: Inhibition of human CaMK4 at 1 uM
[21] = molecular target: Tyrosine-protein kinase BTK (Homo sapiens) (UniProt Q06187); assay: Inhibition of BTK at 1 uM
[22] = test system: PC-3; assay: Induction of apoptosis in human PC3 cells attached in serum containing medium assessed as histone accumulation after 24 hrs by ELISA
[23] = Inhibition of fibronectin-stimulated cell migration of rat REF52 cells at 1.0 uM pretreated for 30 mins measured after 6 hrs by transwell assay relative to control; format: functional; procedure, shortened: as §3
[24] = molecular target: Paxillin (Rattus norvegicus) (UniProt Q66H76); assay: Decrease in Paxillin Try31 phosphorylation in rat REF52 cells; format: cell-based
Procedure, shortened: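 REF52 cells exposed to 1 μm inhibitor for the indicated times, then lysed in CH buffer containing phosphatase and protease inhibitors. Whole-cell lysates resolved by SDS-PAGE and immunoblotted with anti-phospho-Tyr31 paxillin and anti-paxillin.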

[25] = molecular target: RAC-alpha serine/threonine-protein kinase (Homo sapiens) (UniProt P31749); assay: Inhibition of AKT at 1 uM
[26] = molecular target: RAF proto-oncogene serine/threonine-protein kinase (Homo sapiens) (UniProt P04049); assay: Inhibition of human c-RAF at 1 uM
[27] = Inhibition of cell migration of rat REF52 cells assessed as reduction in rate of movement of cell into wound at 1 uM by wound healing assay in presence of 10% serum; format: functional; set-up: scale not given: the % may be the effect or the level left
Procedure, shortened: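 Confluent REF52 monolayers wounded with a pipette tip, with inhibitor added at wounding. Starting 1 h later, cells filmed for 9 h at 37 °C by DIC time-lapse microscopy. Nuclei of single cells tracked, and speed taken as track length divided by total movie time.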

[28] = molecular target: Insulin-like growth factor 1 receptor (Homo sapiens) (UniProt P08069); assay: Inhibition of IGF1R at 1 uM
[29] = molecular target: Inhibitor of nuclear factor kappa-B kinase subunit beta (Homo sapiens) (UniProt O14920); assay: Inhibition of human IKK-beta at 1 uM
[30] = Inhibition of MKK at 1 uM; procedure, shortened: as §2
[31] = molecular target: Ephrin type-B receptor 2 (Homo sapiens) (UniProt P29323); assay: Inhibition of EphB2 at 1 uM
[32] = Cell number in rat REF52 cells at 1 uM after 3 days as % of control; settings: REF52, 72 h
[33] = molecular target: Phosphatidylinositol 4,5-bisphosphate 3-kinase catalytic subunit gamma isoform (Homo sapiens) (UniProt P48736); assay: Inhibition of human PI3-Kgamma at 1 uM
[34] = Inhibition of fibronectin-stimulated cell migration of rat REF52 cells at 10 uM pretreated for 30 mins measured after 6 hrs by transwell assay relative to control; format: functional; procedure, shortened: as §3

Chain of Paxillin (Rattus norvegicus) (Q66H76 whole entry): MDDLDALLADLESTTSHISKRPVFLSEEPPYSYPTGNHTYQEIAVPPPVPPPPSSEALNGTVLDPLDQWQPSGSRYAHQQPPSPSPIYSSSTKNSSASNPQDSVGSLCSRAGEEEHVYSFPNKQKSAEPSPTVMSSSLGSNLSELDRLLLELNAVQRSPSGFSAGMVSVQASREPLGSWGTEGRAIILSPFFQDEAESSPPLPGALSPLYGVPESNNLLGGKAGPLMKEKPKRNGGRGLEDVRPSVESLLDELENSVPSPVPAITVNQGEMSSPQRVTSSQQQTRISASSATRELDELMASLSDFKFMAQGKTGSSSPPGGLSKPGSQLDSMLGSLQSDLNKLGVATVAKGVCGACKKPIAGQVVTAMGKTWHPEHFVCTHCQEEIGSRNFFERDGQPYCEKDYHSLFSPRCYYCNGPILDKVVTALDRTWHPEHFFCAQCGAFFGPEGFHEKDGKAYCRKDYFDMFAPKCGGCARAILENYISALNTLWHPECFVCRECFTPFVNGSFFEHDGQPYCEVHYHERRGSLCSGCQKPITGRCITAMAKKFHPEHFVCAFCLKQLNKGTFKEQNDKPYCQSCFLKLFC
Chain of Mitogen-activated protein kinase 8 (Homo sapiens) (P45983 whole entry): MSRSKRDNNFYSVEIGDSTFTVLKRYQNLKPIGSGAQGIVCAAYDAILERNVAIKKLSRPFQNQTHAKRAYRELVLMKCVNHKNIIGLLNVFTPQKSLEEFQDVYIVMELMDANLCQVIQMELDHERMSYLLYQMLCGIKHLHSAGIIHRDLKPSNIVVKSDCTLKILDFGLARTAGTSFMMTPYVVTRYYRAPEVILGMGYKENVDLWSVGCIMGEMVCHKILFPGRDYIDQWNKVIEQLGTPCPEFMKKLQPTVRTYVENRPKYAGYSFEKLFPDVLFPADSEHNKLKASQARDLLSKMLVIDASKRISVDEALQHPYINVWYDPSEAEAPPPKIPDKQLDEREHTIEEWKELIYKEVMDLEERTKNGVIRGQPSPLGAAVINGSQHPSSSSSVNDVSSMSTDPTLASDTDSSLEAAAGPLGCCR
Chain of Ephrin type-A receptor 2 (Homo sapiens) (P29317 whole entry): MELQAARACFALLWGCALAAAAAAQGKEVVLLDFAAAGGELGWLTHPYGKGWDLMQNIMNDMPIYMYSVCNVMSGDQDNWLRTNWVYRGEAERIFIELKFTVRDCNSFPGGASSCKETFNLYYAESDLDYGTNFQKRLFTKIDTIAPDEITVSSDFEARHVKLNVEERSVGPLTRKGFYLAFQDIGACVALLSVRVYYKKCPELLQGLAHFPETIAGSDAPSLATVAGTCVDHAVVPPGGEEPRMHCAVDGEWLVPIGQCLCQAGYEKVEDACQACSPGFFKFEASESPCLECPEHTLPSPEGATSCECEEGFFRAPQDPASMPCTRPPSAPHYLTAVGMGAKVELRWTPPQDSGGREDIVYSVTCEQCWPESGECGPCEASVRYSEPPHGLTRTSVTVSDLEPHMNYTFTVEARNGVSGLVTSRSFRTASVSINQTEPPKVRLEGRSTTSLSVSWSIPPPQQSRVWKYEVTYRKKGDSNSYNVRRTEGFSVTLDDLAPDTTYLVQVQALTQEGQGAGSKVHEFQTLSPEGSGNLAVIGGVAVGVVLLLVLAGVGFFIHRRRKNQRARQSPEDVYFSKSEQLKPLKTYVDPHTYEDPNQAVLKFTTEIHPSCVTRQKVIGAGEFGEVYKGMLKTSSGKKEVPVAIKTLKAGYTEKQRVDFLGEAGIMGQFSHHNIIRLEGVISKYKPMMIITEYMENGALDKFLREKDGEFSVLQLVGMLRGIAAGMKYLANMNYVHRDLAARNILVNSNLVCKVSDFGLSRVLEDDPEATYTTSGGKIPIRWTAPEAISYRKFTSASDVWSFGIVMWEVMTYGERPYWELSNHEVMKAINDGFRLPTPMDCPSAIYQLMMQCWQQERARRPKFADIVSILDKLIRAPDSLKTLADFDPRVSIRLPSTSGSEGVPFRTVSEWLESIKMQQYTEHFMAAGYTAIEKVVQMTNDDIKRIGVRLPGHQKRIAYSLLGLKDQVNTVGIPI
Chain of Calcium/calmodulin-dependent protein kinase type IV (Homo sapiens) (Q16566 whole entry): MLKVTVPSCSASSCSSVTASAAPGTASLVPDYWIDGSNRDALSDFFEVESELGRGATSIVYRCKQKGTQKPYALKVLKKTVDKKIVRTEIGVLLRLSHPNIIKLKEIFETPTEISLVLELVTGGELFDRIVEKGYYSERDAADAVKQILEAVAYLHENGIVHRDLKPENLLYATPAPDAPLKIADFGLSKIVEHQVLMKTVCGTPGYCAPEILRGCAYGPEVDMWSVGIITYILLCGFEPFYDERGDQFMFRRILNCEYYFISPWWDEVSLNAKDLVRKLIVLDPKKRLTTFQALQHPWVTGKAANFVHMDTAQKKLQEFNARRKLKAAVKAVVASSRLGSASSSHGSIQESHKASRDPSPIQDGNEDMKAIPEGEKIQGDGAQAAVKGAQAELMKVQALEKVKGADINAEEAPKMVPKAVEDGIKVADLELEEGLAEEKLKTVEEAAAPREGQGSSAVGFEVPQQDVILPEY
Chain of RAC-alpha serine/threonine-protein kinase (Homo sapiens) (P31749 whole entry): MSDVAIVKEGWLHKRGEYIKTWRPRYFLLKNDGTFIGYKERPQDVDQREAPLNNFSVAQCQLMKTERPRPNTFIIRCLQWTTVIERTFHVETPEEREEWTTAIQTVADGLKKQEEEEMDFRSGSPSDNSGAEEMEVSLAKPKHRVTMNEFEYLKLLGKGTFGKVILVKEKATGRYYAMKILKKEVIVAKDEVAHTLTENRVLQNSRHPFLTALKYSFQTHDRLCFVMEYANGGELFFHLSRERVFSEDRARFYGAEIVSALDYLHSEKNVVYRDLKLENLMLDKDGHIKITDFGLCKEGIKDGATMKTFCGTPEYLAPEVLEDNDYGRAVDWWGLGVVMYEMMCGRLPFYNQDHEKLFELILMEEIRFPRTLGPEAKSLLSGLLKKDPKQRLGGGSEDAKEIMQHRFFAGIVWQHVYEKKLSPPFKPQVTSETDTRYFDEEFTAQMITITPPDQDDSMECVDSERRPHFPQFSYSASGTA
Chain of RAF proto-oncogene serine/threonine-protein kinase (Homo sapiens) (P04049 whole entry): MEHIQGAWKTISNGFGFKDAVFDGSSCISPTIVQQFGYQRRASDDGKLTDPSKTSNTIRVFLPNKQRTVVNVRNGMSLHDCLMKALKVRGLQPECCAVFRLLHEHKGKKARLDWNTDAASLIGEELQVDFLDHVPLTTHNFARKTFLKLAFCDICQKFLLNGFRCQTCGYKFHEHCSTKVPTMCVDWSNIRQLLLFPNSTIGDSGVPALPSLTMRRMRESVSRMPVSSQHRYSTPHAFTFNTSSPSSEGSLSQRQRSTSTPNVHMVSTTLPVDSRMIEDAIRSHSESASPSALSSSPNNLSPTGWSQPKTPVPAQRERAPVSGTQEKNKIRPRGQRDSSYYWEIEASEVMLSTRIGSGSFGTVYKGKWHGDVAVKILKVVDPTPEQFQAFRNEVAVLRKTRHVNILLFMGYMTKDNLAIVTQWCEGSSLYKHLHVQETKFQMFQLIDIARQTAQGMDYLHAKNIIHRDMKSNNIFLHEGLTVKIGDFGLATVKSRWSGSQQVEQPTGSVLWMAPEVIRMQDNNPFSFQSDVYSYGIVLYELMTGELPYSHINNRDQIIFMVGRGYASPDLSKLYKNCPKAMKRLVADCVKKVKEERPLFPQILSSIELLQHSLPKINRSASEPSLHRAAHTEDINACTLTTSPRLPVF
Chain of Insulin-like growth factor 1 receptor (Homo sapiens) (P08069 31-736 limits assumed): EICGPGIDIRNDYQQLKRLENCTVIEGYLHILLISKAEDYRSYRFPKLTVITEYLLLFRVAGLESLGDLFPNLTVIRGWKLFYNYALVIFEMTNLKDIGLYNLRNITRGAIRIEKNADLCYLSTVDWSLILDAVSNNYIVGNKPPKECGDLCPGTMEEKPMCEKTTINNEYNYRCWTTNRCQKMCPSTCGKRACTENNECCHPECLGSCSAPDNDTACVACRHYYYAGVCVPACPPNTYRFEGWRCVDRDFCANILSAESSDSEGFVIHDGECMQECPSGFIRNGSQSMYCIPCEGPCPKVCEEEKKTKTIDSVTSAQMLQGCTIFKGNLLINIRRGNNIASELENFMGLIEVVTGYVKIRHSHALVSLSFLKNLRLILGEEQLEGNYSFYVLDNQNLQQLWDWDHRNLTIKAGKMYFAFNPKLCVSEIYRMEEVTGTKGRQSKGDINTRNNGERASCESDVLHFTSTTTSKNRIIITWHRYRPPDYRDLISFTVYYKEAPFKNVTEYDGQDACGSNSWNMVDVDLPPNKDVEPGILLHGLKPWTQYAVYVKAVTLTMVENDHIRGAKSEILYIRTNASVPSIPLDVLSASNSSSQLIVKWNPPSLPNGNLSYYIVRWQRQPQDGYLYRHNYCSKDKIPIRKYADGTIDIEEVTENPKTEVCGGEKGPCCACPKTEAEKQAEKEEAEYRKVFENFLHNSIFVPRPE
Chain of Insulin-like growth factor 1 receptor (Homo sapiens) (P08069 741-1367 limits assumed): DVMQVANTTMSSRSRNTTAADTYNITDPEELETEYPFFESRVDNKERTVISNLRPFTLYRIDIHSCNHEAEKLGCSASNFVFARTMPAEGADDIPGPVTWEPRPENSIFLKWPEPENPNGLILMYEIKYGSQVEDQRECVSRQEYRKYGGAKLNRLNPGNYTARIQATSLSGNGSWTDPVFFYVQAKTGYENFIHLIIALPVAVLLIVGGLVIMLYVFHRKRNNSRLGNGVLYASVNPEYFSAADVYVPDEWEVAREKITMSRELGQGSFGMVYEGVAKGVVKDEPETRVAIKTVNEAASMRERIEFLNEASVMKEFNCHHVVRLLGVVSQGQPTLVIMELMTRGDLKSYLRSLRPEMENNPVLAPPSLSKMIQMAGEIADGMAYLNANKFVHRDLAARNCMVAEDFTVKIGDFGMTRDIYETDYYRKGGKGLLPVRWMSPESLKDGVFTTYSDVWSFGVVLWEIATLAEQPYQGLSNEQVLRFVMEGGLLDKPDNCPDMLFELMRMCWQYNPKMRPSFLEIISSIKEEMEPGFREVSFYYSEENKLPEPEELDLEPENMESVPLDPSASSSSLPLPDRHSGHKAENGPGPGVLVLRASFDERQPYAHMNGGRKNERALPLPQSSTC

With `CS(=O)(=O)c1cccc(CNc2nc(Nc3ccc4c(c3)CCC(=O)N4)ncc2C(F)(F)F)c1` the inhibition [1] was 36%, the Time [2] was 42 min and the Activity [3] was “inactive”. For the same molecule, the level, % of control at 10 µM [4] was 7%, the Activity [5] was “inactive” and the inhibition [6] was 0%. The Activity [7] was “inactive”, the inhibition [8] was 15% and the inhibition [9] was 25%. The Activity [10] was 1, the inhibition [11] was 13% and the inhibition [12] was 15%. For the same molecule, the inhibition [13] was 8%, the inhibition [14] was 86% and the Time [15] was 33.1 min. The Activity [16] was 0.3, the inhibition [17] was 16% and the inhibition [18] was 4%. For the same molecule, the inhibition [19] was 29%, the inhibition [20] was 0% and the inhibition [21] was 11%. The Activity [22] was “inactive”, the Activity [23] was 2.2 and the Activity [24] was “Dose-dependent effect”. The inhibition [25] was 0%, the inhibition [26] was 0% and the Activity [27] was 27%. For the same molecule, the inhibition [28] was 21%, the inhibition [29] was 56% and the inhibition [30] was 48%. For the same molecule, the inhibition [31] was 11%, the level, % of control at 1 µM [32] was 141% and the inhibition [33] was 0%. It also gave an Activity [34] of 0.5.
